ChEMBL document CHEMBL3407391, “Ether analogues of DPA-714 with subnanomolar affinity for the translocator protein (TSPO)” (Eur J Med Chem, 2015)

Columns and labels:
[1] = system: C6; test: Induction of pregnenolone production in rat C6 cells at 40 uM after 2 hrs by ELISA based steroidogenesis assay relative to control; assay type: functional
How it was run: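 C6 glioma cells grown in DMEM with 10% FBS at 37 °C, 5% CO2, then seeded at 1×10^4 cells/well and washed three times with simple salts medium (HEPES/NaOH pH 7.4, 0.1% BSA). Cells were exposed to compound at 40 μM in salts medium with trilostane (25 μM) and SU 10603 (10 μM) for 2 h at 37 °C, DMSO ≤0.5%. Secreted pregnenolone was measured by ELISA; 6–9 replicates.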

[2] = target: T1, Translocator protein (Rattus norvegicus, UniProt P16257); parameters: species or system Wistar, Kidney
[3] = target: T1, Translocator protein; test: Inhibition of rat TSPO
[4] = target: Translocator protein (Homo sapiens, UniProt P30536); test: Inhibition of human TSPO
Chain of Translocator protein (Homo sapiens, UniProt P30536) (P30536 whole entry): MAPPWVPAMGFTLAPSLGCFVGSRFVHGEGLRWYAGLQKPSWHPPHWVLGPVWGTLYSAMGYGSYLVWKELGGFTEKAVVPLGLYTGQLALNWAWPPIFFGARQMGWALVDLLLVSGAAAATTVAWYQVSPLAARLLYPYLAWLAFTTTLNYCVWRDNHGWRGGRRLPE

T1 sequence (P16257 whole entry, looked up): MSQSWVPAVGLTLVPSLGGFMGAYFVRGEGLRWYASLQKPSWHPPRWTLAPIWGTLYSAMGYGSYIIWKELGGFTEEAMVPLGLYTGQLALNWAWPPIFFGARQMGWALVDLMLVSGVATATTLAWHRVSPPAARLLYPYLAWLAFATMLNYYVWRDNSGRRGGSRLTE

Ki [2] [nM]	SMILES	Activity [1] [%]	further results
	CCC(C)N(C)C(=O)c1cc2ccccc2c(-c2ccccc2Cl)n1 (stereo unspecified) [PK-11195]	166.5	
	CCN(CC)C(=O)Cc1c(-c2ccc(OCC3CC3)cc2)nn2c(C)cc(C)nc12	226.3	
0.67	CCN(CC)C(=O)Cc1c(-c2ccc(OCc3cccc(C(F)(F)F)c3)cc2)nn2c(C)cc(C)nc12	230	
1.4	CCN(CC)C(=O)Cc1c(-c2ccc(OCc3ccccc3C(F)(F)F)cc2)nn2c(C)cc(C)nc12	331.7	
	CCN(CC)C(=O)Cc1c(-c2ccc(OCc3ccc(F)cc3)cc2)nn2c(C)cc(C)nc12	311.7	
	CCN(CC)C(=O)Cc1c(-c2ccc(OCC3CCCC3)cc2)nn2c(C)cc(C)nc12	173.9	
1.6	CCN(CC)C(=O)Cc1c(-c2ccc(OCc3ccc(C(F)(F)F)cc3)cc2)nn2c(C)cc(C)nc12	189.9	
0.47	CCN(CC)C(=O)Cc1c(-c2ccc(OCc3cccc(F)c3)cc2)nn2c(C)cc(C)nc12	281.2	
1.5	CCN(CC)C(=O)Cc1c(-c2ccc(OC3CCCC3)cc2)nn2c(C)cc(C)nc12	273.4	
	CCN(CC)C(=O)Cc1c(-c2ccc(OCC(C)C)cc2)nn2c(C)cc(C)nc12	206.5	
	CCN(CC)C(=O)Cc1c(-c2ccc(OCc3ccccc3F)cc2)nn2c(C)cc(C)nc12	161.5	
0.86	CCN(CC)C(=O)Cc1c(-c2ccc(OC3CCC3)cc2)nn2c(C)cc(C)nc12	184.3	
	CCN(CC)C(=O)Cc1c(-c2ccc(OC(C)C)cc2)nn2c(C)cc(C)nc12	165	
	CCN(CC)C(=O)Cc1c(-c2ccc(OCC3CCCCC3)cc2)nn2c(C)cc(C)nc12	134.2	
	CCN(CC)C(=O)Cc1c(-c2ccc(OCc3ccccc3)cc2)nn2c(C)cc(C)nc12	262.4	
	CCN(CC)C(=O)Cc1c(-c2ccc(OCC3CCC3)cc2)nn2c(C)cc(C)nc12	298.4	
	COc1ccccc1CN(C(C)=O)c1cnccc1Oc1ccccc1		Ki [3]: 0.7 nM; Ki [4]: 2.5 nM
	CCN(CC)C(=O)Cc1c(-c2ccc(OCCc3ccccc3)cc2)nn2c(C)cc(C)nc12	254	
	COc1ccc(OC)c(CN(C(C)=O)c2cc(F)ccc2Oc2ccccc2)c1		Ki [4]: 0.2 nM
